Values after ≈ are worked out from the molar mass of the structure shown. Some results are limits rather than exact numbers.

The subject of this test is HL-60. As to the kind of experiment: Cytotoxicity against human HL-60 cells after 72 hrs by MTT assay. Type of test: functional, cell-based. As to conditions: HL-60, 72 h. The method, boiled down:
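HL-60 human promyelocytic leukemia cells grown in RPMI 1640 with 10% FBS, L-glutamine and penicillin/streptomycin. Seeded at 3 × 10^4 cells/mL and preincubated 24 h at 37 °C in 5% CO2. Samples added in EtOH–H2O (1:1) at final 0.0001–50 µg/mL, with vehicle controls, for 72 h. MTT then 4 h, formazan dissolved in DMSO, read at 550 nm. IC50 taken from dose-response curves of samples giving >50% inhibition at 10 µg/mL.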
Regarding `C[C@@H]1O[C@@H](O[C@H]2[C@H](O[C@H]3CC[C@]4(C)[C@H]5CC=C6[C@@H]7CC(C)(C)CC[C@]7(C(=O)O)CC[C@@]6(C)[C@]5(C)CC[C@H]4C3(C)C)OC[C@H](O)[C@@H]2O)[C@H](O)[C@H](O[C@@H]2O[C@H](CO)[C@@H](O[C@@H]3O[C@H](CO)[C@@H](O)[C@H](O)[C@H]3O)[C@H](O)[C@H]2O)[C@H]1O`, the IC50 amounted to 2.6 µg/mL (≈ 2.45 µM).

`CC1(C)CC[C@]2(C(=O)O)CC[C@]3(C)C(=CC[C@@H]4[C@@]5(C)CC[C@H](O[C@@H]6OC[C@H](O[C@@H]7O[C@H](CO)[C@@H](O)[C@H](O)[C@H]7O)[C@H](O)[C@H]6O)[C@@](C)(CO)[C@@H]5CC[C@]43C)[C@@H]2C1` yielded an IC50 of over 10 µg/mL.

On to `C[C@@H]1O[C@@H](O[C@H]2[C@H](O[C@H]3CC[C@]4(C)[C@H]5CC=C6[C@@H]7CC(C)(C)CC[C@]7(C(=O)O)CC[C@@]6(C)[C@]5(C)CC[C@H]4C3(C)C)OC[C@H](O)[C@@H]2O)[C@H](O)[C@H](O[C@@H]2O[C@H](CO)[C@@H](O)[C@H](O)[C@H]2O)[C@H]1O`, for which half-maximal inhibition (IC50) was put at 3.6 µg/mL (≈ 4.01 µM).

In turn, `C[C@@H]1O[C@@H](O[C@H]2[C@H](O[C@H]3CC[C@@]4(C)[C@@H](CC[C@]5(C)[C@@H]4CC=C4[C@@H]6CC(C)(C)CC[C@]6(C(=O)O)CC[C@]45C)[C@]3(C)CO)OC[C@H](O)[C@@H]2O)[C@H](O)[C@H](O[C@@H]2O[C@H](CO)[C@@H](O)[C@H](O)[C@H]2O)[C@H]1O` had an IC50 of 7.8 µg/mL (≈ 8.54 µM).

On to `C[C@@H]1O[C@@H](O[C@H]2[C@H](O[C@H]3CC[C@]4(C)[C@H]5CC=C6[C@@H]7CC(C)(C)CC[C@]7(C(=O)O)CC[C@@]6(C)[C@]5(C)CC[C@H]4C3(C)C)OC[C@H](O)[C@@H]2O)[C@H](O)[C@H](O)[C@H]1O`, for which the midpoint of inhibition, the IC50, lay at 4.4 µg/mL (≈ 5.99 µM).

On to `COC(=O)[C@]12CCC(C)(C)C[C@H]1C1=CC[C@@H]3[C@@]4(C)CC[C@H](O[C@@H]5OC[C@H](O)[C@H](O)[C@H]5O[C@@H]5O[C@@H](C)[C@H](O)[C@@H](O[C@@H]6O[C@H](CO)[C@@H](O[C@@H]7O[C@H](CO)[C@@H](O)[C@H](O)[C@H]7O)[C@H](O)[C@H]6O)[C@H]5O)C(C)(C)[C@@H]4CC[C@@]3(C)[C@]1(C)CC2`, for which the IC50 was found to be 7.8 µg/mL (≈ 7.27 µM).

Consider `COC(=O)[C@]12CCC(C)(C)C[C@H]1C1=CC[C@@H]3[C@@]4(C)CC[C@H](O[C@@H]5OC[C@H](O)[C@H](O)[C@H]5O[C@@H]5O[C@@H](C)[C@H](O)[C@@H](O[C@@H]6O[C@H](CO)[C@@H](O)[C@H](O)[C@H]6O)[C@H]5O)[C@@](C)(CO)[C@@H]4CC[C@@]3(C)[C@]1(C)CC2`, for which the IC50 was determined as 8 µg/mL (≈ 8.63 µM).

Turning to `C[C@@H]1O[C@@H](O[C@H]2[C@H](O[C@H]3CC[C@]4(C)[C@H]5CC=C6[C@@H]7CC(C)(C)CC[C@]7(C(=O)O)CC[C@@]6(C)[C@]5(C)CC[C@H]4C3(C)C)OC[C@H](O[C@@H]3O[C@H](CO)[C@@H](O)[C@H](O)[C@H]3O)[C@@H]2O)[C@H](O)[C@H](O[C@@H]2O[C@H](CO)[C@@H](O[C@@H]3O[C@H](CO)[C@@H](O)[C@H](O)[C@H]3O)[C@H](O)[C@H]2O)[C@H]1O`, the concentration for half-maximal inhibition (IC50) is 2.7 µg/mL (≈ 2.21 µM).

As for `COc1cc([C@@H]2OC[C@@H]3[C@H]2CO[C@H]3c2ccc(O)c(OC)c2)ccc1O` [(+)-PINORESINOL], the IC50 was over 10 µg/mL.

Turning to `C[C@@H]1O[C@@H](O[C@H]2[C@H](O[C@H]3CC[C@@]4(C)[C@@H](CC[C@]5(C)[C@@H]4CC=C4[C@@H]6CC(C)(C)CC[C@]6(C(=O)O)CC[C@]45C)[C@]3(C)CO)OC[C@H](O)[C@@H]2O)[C@H](O)[C@H](O)[C@H]1O` [ALPHA-HEDERIN], the midpoint of inhibition, the IC50, lay at 7.1 µg/mL (≈ 9.45 µM).

`COc1cc([C@@H]2c3cc4c(c(O)c3C[C@H]3COC(=O)[C@@H]32)OCO4)cc(OC)c1OC` [BETA-PELTATIN A] came in with an IC50 of 0.0052 µg/mL (≈ 0.0125 µM).

`COc1cc([C@@H]2c3cc4c(cc3[C@@H](O[C@@H]3O[C@@H]5CO[C@@H](C)O[C@H]5[C@H](O)[C@H]3O)[C@H]3COC(=O)[C@H]23)OCO4)cc(OC)c1O` [ETOPOSIDE] returned an IC50 of 0.3 µg/mL (≈ 0.51 µM).

`C[C@@H]1O[C@@H](O[C@H]2[C@H](O[C@H]3CC[C@]4(C)[C@H]5CC=C6[C@@H]7CC(C)(C)CC[C@]7(C(=O)O)CC[C@@]6(C)[C@]5(C)CC[C@H]4C3(C)C)OC[C@H](O[C@@H]3O[C@H](CO)[C@@H](O)[C@H](O)[C@H]3O)[C@@H]2O)[C@H](O)[C@H](O)[C@H]1O` [HEDERACOLCHISIDE A1] registered an IC50 of 2.3 µg/mL (≈ 2.56 µM).

As to `C[C@@H]1O[C@@H](O[C@H]2[C@H](O[C@H]3CC[C@@]4(C)[C@@H](CC[C@]5(C)[C@@H]4CC=C4[C@@H]6CC(C)(C)CC[C@]6(C(=O)O)CC[C@]45C)[C@]3(C)CO)OC[C@H](O[C@@H]3O[C@H](CO)[C@@H](O)[C@H](O)[C@H]3O)[C@@H]2O)[C@H](O)[C@H](O)[C@H]1O` [HEDERACOLCHISIDE A], the IC50 is 3.8 µg/mL (≈ 4.16 µM).

As to `CC1(C)CC[C@]2(C(=O)O)CC[C@]3(C)C(=CC[C@@H]4[C@@]5(C)CC[C@H](O)C(C)(C)[C@@H]5CC[C@]43C)[C@@H]2C1` [OLEANOLIC_ACID], the 50% inhibitory concentration (IC50) was over 50 µg/mL.

As a reminder, the IC50 is the point on the concentration scale where inhibition reaches its midpoint. Low values mean higher potency, high ones lower potency.

Source of the values: ChEMBL document CHEMBL1144110, “Triterpene saponins and lignans from the roots of Pulsatilla chinensis and their cytotoxic activity against HL-60 cells” (J Nat Prod, 1999).
